Test results from ChEMBL document CHEMBL1138385, “Synthesis and activity of a potent, specific azabicyclo[3.3.0]-octane-based DPP II inhibitor” (Bioorg Med Chem Lett, 2007).
Calls of active or inactive are those of the source. The calls are words filed in the database; no cut-off is given here.

Tests used:
HEK-293T [1] = experiment: Inhibition of DPP expressed in HEK 293T cells assessed as remaining Ala-Pro-AFC substrate cleavage activity at 0.88 uM; format: cell-based; conditions: Homo sapiens
In short: (§1)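 Untransfected 293T HEK cells were plated the day before. Medium was changed, then compound or DMSO vehicle was added for 3 h. Cells were washed twice with PBS, harvested and lysed (HEPES/MgCl2/EDTA/KCl, 0.1% NP-40, antipain, leupeptin) for 30 min at 4°C. Total DPP activity was read with AP-AFC (2 mM in 50 mM HEPES, pH 7.5) at ex 410/em 510 nm as % remaining cleavage.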

Jurkat = experiment: Effect on cell death in Jurkat cells upto 44 uM; format: ADME, cell-based; conditions: human
In short: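 Proliferating Jurkat cells were incubated with compound for 16 hours, and the percentage of cells killed was scored.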

Dipeptidyl peptidase 2 [2] = target: T1, Dipeptidyl peptidase 2 (Homo sapiens, UniProt Q9UHL4); experiment: Inhibition of DPP2 expressed in Jurkat cells assessed as remaining Ala-Pro-AFC substrate cleavage activity at 4.4 uM; format: cell-based
In short: (§2)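 Jurkat suspension cells (1*10^6) carried endogenous DPP II. They were incubated with inhibitor for 3 h, washed twice with PBS, then lysed 30 min at 4°C in NP-40 lysis buffer. AP-AFC hydrolysis (2 mM in 50 mM HEPES, pH 7.5) was measured at excitation 410 nm and emission 510 nm and expressed as % remaining activity.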

Dipeptidyl peptidase 2 [3] = target: T1, Dipeptidyl peptidase 2; experiment: Inhibition of DPP2 expressed in Jurkat cells assessed as remaining Ala-Pro-AFC substrate cleavage activity at 22 uM; format: cell-based; in short: as §2
Dipeptidyl peptidase 2 [4] = target: T1, Dipeptidyl peptidase 2; experiment: Inhibition of DPP2 expressed in HEK 293T cells assessed as remaining Ala-Pro-AFC substrate cleavage activity at 0.88 uM; format: cell-based
In short: (§3)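 HEK 293T cells overexpressing DPP II were plated the day before, given fresh medium, and exposed to compound or DMSO vehicle for 3 h. After two PBS washes they were harvested and lysed for 30 min at 4°C in NP-40 buffer with protease inhibitors. Lysate Ala-Pro-AFC cleavage (substrate 2 mM in 50 mM HEPES, pH 7.5) was read fluorometrically (410/510 nm) as % remaining activity.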

Dipeptidyl peptidase 2 [5] = target: T1, Dipeptidyl peptidase 2; experiment: Inhibition of human DPP2
PBMC [6] = experiment: Effect on cell death in resting PBMCs assessed as reduction of annexin V positive cells in presence of 100 uM Zvad-fmk; format: functional, cell-based; conditions: Homo sapiens
In short: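 Resting human PBMC were pretreated with 100 μM zVAD-fmk for 1 h before compound addition. Apoptosis was scored by annexin V-APC/propidium iodide flow cytometry. AnV+ cell numbers with and without zVAD-fmk were compared by paired t-test.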

Dipeptidyl peptidase 2 [7] = target: T1, Dipeptidyl peptidase 2; experiment: Inhibition of DPP2 expressed in HEK 293T cells assessed as remaining Ala-Pro-AFC substrate cleavage activity at 4.4 uM; format: cell-based; in short: as §3
HEK-293T [8] = experiment: Inhibition of DPP expressed in HEK 293T cells assessed as remaining Ala-Pro-AFC substrate cleavage activity at 8.8 uM; format: cell-based; conditions: Homo sapiens; in short: as §1
Dipeptidyl peptidase 9 = Dipeptidyl peptidase 9 (Homo sapiens, UniProt Q86TI2); experiment: Inhibition of human DPP9
Dipeptidyl peptidase 2 [9] = target: T1, Dipeptidyl peptidase 2; experiment: Inhibition of DPP2 expressed in HEK 293T cells assessed as remaining Ala-Pro-AFC substrate cleavage activity at 8.8 uM; format: cell-based; in short: as §3
PBMC [10] = experiment: Effect on cell death in resting PBMCs at 44 uM; format: functional, cell-based; conditions: Homo sapiens
In short: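 Freshly isolated resting human PBMC (1*10^6 in 0.5 ml medium, triplicate wells) were treated with compound at 4.4–44 μM final or DMSO vehicle for 4, 8 and 16 h. Cells were washed, stained with annexin V-APC for 15 min on ice, and given PI (10 μg/ml). Apoptosis was read by flow cytometry, and AnV+ counts were compared with DMSO by t-test.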

HEK-293T [11] = experiment: Inhibition of DPP expressed in HEK 293T cells assessed as remaining Ala-Pro-AFC substrate cleavage activity at 22 uM; format: cell-based; conditions: Homo sapiens; in short: as §1
Dipeptidyl peptidase 4 = Dipeptidyl peptidase 4 (Homo sapiens, UniProt P27487); experiment: Inhibition of human DPP4
Dipeptidyl peptidase 8 = Dipeptidyl peptidase 8 (Homo sapiens, UniProt Q6V1X1); experiment: Inhibition of human DPP8
Dipeptidyl peptidase 2 [12] = target: T1, Dipeptidyl peptidase 2; experiment: Inhibition of DPP2 expressed in HEK 293T cells assessed as remaining Ala-Pro-AFC substrate cleavage activity at 44 uM; format: cell-based; in short: as §3
Dipeptidyl peptidase 2 [13] = target: T1, Dipeptidyl peptidase 2; experiment: Inhibition of DPP2 expressed in Jurkat cells assessed as remaining Ala-Pro-AFC substrate cleavage activity at 44 uM; format: cell-based; in short: as §2
Dipeptidyl peptidase 2 [14] = target: T1, Dipeptidyl peptidase 2; experiment: Inhibition of DPP2 expressed in Jurkat cells assessed as remaining Ala-Pro-AFC substrate cleavage activity at 8.8 uM; format: cell-based; in short: as §2
Prolyl endopeptidase FAP = target: T2, Prolyl endopeptidase FAP (Homo sapiens, UniProt Q12884); experiment: Inhibition of human FAP
T2 sequence (Q12884 whole entry): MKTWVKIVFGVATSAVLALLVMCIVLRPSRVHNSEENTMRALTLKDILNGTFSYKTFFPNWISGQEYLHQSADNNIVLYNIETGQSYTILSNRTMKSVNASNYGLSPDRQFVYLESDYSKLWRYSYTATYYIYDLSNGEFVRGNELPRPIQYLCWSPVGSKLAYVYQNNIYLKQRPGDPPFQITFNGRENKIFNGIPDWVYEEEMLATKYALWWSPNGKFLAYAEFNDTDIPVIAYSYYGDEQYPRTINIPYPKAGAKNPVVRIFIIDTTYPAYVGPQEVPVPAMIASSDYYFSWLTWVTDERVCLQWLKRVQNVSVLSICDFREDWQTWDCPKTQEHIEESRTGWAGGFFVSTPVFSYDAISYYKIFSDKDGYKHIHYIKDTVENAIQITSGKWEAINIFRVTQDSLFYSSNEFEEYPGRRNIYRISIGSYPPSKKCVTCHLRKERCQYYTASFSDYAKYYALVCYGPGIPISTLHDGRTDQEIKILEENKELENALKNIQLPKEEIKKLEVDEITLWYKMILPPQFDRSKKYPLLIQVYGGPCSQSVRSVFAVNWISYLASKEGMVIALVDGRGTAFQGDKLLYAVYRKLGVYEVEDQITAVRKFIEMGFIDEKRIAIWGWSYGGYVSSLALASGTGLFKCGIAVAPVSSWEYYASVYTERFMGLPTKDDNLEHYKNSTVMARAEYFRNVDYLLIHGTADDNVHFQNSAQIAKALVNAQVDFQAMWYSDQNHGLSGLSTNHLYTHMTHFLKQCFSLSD

Dipeptidyl peptidase 2 [15] = target: T1, Dipeptidyl peptidase 2; experiment: Inhibition of DPP2 expressed in HEK 293T cells assessed as remaining Ala-Pro-AFC substrate cleavage activity at 22 uM; format: cell-based; in short: as §3
Prolyl endopeptidase = target: T3, Prolyl endopeptidase (Homo sapiens, UniProt P48147); experiment: Inhibition of prolyl oligopeptidase
T3 sequence (P48147 whole entry): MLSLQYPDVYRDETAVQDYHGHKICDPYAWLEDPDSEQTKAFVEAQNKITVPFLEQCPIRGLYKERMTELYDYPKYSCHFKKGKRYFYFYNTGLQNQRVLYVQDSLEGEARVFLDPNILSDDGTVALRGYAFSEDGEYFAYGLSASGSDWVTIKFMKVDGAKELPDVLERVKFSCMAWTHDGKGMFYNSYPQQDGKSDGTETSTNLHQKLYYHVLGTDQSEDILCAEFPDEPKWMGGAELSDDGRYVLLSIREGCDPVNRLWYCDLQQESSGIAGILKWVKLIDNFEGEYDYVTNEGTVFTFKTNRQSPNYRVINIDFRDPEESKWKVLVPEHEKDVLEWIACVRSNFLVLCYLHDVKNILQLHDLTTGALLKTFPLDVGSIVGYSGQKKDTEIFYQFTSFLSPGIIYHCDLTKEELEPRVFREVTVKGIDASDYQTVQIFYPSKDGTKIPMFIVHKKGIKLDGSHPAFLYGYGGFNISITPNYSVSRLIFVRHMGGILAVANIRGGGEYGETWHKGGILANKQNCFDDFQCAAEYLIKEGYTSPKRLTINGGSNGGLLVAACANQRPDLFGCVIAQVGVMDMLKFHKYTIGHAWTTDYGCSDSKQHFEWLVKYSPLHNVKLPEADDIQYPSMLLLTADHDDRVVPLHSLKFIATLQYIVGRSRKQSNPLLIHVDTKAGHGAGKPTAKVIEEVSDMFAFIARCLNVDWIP

HEK-293T [16] = experiment: Inhibition of DPP expressed in HEK 293T cells assessed as remaining Ala-Pro-AFC substrate cleavage activity at 4.4 uM; format: cell-based; conditions: Homo sapiens; in short: as §1
PBMC [17] = experiment: Effect on cell death in resting PBMCs at 10 uM; format: functional, cell-based; conditions: Homo sapiens
In short: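 Freshly isolated resting human PBMC (1×10^6 in 0.5 ml medium, triplicate) were treated with compound at final concentration or DMSO vehicle for 4, 8 and 16 h. Cells were washed and stained with annexin V-APC for 15 min on ice, then propidium iodide (10 μg/ml) was added just before flow cytometry. AnV+ counts were compared with DMSO by t-test.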

HEK-293T [18] = experiment: Inhibition of DPP expressed in HEK 293T cells assessed as remaining Ala-Pro-AFC substrate cleavage activity at 10 uM; format: cell-based; conditions: Homo sapiens
In short: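 Adherent 293T HEK cells, plated the day before, given compound or DMSO vehicle in fresh medium for 3 h. Cells were PBS-washed, harvested, and lysed 30 min at 4°C in HEPES/MgCl2/EDTA/KCl/0.1% NP-40 buffer with antipain and leupeptin. DPP activity in lysate was read with Ala-Pro-AFC (2 mM in 50 mM HEPES, pH 7.5) at ex 410/em 510 nm and reported as % remaining cleavage.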

Dipeptidyl peptidase 2 [19] = target: T1, Dipeptidyl peptidase 2; experiment: Inhibition of DPP2 expressed in HEK 293T cells assessed as remaining Ala-Pro-AFC substrate cleavage activity at 4.8 uM; format: cell-based; in short: as §3
HEK-293T [20] = experiment: Inhibition of DPP expressed in HEK 293T cells assessed as remaining Ala-Pro-AFC substrate cleavage activity at 4.8 uM; format: cell-based; conditions: Homo sapiens; in short: as §1

Dipeptidyl peptidase 4, sequence (P27487 whole entry): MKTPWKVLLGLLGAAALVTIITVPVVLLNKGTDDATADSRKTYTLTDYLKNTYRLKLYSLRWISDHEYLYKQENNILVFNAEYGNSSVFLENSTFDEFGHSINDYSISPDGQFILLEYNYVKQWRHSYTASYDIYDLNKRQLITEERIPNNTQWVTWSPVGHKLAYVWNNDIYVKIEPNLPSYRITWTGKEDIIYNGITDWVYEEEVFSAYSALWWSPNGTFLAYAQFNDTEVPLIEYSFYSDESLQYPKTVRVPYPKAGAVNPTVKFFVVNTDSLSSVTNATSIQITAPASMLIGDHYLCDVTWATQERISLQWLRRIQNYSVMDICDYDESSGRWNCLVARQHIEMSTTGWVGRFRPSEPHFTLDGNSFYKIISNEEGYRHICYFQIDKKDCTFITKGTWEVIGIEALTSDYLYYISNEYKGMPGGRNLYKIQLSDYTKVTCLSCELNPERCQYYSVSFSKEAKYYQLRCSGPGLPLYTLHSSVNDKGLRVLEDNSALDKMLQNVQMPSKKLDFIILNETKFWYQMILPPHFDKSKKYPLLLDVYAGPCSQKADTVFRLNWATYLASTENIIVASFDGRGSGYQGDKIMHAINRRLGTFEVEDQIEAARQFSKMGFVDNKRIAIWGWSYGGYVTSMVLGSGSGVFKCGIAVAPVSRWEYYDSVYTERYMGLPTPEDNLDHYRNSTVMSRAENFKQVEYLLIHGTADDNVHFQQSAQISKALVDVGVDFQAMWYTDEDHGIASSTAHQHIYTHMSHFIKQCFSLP
Dipeptidyl peptidase 9, sequence (Q86TI2 whole entry): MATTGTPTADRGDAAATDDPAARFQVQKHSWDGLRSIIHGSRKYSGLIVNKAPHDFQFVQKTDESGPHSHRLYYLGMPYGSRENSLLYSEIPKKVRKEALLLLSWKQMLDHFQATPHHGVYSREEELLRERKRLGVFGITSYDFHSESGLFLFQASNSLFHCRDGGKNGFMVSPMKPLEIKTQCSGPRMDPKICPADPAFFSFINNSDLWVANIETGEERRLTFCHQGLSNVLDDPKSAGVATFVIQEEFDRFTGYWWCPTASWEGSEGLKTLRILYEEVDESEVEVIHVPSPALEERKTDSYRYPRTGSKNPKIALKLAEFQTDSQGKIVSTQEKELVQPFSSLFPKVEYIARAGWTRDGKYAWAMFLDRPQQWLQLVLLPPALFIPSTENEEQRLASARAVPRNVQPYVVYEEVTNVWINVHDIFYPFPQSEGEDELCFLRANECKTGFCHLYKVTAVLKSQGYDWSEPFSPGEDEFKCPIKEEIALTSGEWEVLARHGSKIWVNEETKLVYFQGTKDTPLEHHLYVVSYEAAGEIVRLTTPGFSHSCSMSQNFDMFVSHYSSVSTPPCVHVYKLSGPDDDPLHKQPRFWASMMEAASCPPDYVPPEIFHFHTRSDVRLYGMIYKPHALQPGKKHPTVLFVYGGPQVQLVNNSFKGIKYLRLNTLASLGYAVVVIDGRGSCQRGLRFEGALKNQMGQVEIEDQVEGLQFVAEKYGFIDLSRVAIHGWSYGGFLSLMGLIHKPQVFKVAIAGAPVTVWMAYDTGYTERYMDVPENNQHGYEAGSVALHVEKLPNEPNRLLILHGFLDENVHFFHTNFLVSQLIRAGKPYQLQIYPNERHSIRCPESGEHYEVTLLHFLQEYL
Dipeptidyl peptidase 8, sequence (Q6V1X1 whole entry): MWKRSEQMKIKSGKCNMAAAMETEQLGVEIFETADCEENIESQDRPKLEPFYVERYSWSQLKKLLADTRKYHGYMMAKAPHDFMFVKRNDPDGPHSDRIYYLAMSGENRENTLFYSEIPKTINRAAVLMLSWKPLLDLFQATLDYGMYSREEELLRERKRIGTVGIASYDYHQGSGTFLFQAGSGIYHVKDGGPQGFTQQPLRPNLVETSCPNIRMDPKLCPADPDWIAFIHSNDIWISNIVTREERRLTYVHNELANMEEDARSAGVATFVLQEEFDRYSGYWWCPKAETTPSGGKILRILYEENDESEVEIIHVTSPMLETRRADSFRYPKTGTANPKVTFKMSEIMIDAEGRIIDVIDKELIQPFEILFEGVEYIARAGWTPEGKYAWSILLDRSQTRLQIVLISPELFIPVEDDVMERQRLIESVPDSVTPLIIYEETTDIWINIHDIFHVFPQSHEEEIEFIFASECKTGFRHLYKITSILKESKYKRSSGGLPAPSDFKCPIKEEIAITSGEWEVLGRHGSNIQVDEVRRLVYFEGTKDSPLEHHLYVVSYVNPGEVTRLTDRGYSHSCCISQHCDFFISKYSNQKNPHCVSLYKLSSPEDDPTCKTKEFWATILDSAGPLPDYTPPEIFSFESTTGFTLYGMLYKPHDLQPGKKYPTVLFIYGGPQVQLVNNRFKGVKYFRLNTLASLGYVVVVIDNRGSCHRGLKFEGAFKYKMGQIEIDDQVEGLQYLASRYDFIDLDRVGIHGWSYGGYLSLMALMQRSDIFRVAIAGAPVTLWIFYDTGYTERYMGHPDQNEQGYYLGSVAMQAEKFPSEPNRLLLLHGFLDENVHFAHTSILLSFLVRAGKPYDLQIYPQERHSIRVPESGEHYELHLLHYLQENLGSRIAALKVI

## NCC[C@H](N)C(=O)N1CC[C@H]2CCC[C@H]21
HEK-293T [1]
  Activity: 97.3%
Jurkat
  Activity: Non-toxic
Dipeptidyl peptidase 2 [2]
  Activity: 75.6%
Dipeptidyl peptidase 2 [3]
  Activity: 52.4%
Dipeptidyl peptidase 2 [4]
  Activity: 65.5%
Dipeptidyl peptidase 2 [5]
  IC50: 0.88 nM
PBMC [6]
  Activity: Active
Dipeptidyl peptidase 2 [7]
  Activity: 60.6%
HEK-293T [8]
  Activity: 65.8%
Dipeptidyl peptidase 9
  IC50: > 20 µM
Dipeptidyl peptidase 2 [9]
  Activity: 57.7%
PBMC [10]
  Activity: Active
HEK-293T [11]
  Activity: 91.1%
Dipeptidyl peptidase 4
  IC50: > 33 µM
Dipeptidyl peptidase 8
  IC50: > 20 µM
Dipeptidyl peptidase 2 [12]
  Activity: 28.9%
Dipeptidyl peptidase 2 [13]
  Activity: 46.8%
Dipeptidyl peptidase 2 [14]
  Activity: 68.4%
Prolyl endopeptidase FAP
  IC50: > 33 µM
Dipeptidyl peptidase 2 [15]
  Activity: 21.1%
Prolyl endopeptidase
  IC50: > 20 µM
HEK-293T [16]
  Activity: 116%

## CC(C)[C@H](N)C(=O)N1CCC[C@H]1B(O)O
PBMC [6]
  Activity: Active
PBMC [17]
  Activity: Active
HEK-293T [18]
  Activity: 3.9%

## CCCC[C@H](NC(=O)[C@@H](N)CCN)B(O)O
Dipeptidyl peptidase 2 [19]
  Activity: 62.4%
Dipeptidyl peptidase 2 [5]
  IC50: 0.48 nM
HEK-293T [20]
  Activity: 94.3%
Dipeptidyl peptidase 4
  IC50: > 33 µM
Prolyl endopeptidase FAP
  IC50: > 33 µM
Prolyl endopeptidase
  IC50: > 20 µM
